# Compounds with a hit are over-represented: about 1.7% of the library has one in this group of screens.
# AI-2 QS modul: Vibrio harveyi AI-2 quorum sensing modulation | 300,000 tested, 0.4% active | activity change, % at 7.5 µM | Vibrio harveyi JMH597 AI-2 luminescence/OD600 ratio, 9 h; stronger effect = lower value; strain lacks LuxN and CqsS sensors; 0 = neutral-control median; in the data active = activity change below about -75%, passing the limit was not always enough; inconclusive = no clear call, values can overlap the other calls;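 also: luminescence divided by OD600 gain over 9 h not by final OD600 alone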
# Rce1 inhib: yeast Ras-converting enzyme inhibition. calls only. yeast membranes, quenched prenylated peptide cleavage fluorescence. 290,000 tested, 0.27% active. Q03530. AID 2563;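 active = fall in fluorescence gain of 50% or more versus controls, with final raw signal at or below 3038400; inconclusive = same 50% fall but final raw signal above 3038400; inactive = fall in fluorescence gain under 50%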
# Target sequence (Q03530 whole entry, looked up): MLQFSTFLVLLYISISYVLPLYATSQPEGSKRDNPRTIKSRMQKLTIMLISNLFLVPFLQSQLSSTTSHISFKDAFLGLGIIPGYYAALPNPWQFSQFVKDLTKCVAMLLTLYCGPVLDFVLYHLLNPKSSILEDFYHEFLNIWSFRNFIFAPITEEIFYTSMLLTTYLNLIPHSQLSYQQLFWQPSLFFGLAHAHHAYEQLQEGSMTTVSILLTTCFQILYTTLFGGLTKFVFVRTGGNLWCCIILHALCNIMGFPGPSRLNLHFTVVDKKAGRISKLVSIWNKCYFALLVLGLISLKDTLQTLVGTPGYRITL
# ARNT TACC3 PPI: disruptors of human ARNT/TACC3 interaction; AlphaScreen His-ARNT PAS-B/GST-TACC3 binding, luminescence; TACC3 fragment carries E629A point mutation; 390,000 tested, 0.66% active; AID 623870; inhibition, % at 9.99 µM;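 active = mean inhibition of replicates at least 50% and at least half of replicates each reaching 50%; inconclusive = half or more replicates reach 50% but mean below 50%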
# CAL PDZ FP-1: CAL PDZ (human) peptide binding inhibition. Q9HD26. purified CAL PDZ, TMR-peptide fluorescence polarization, 1 h. inhibition, % at 24.9 µM. 300,000 tested, 0.92% active. AID 602252;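 active = mean inhibition of at least 30% with at least half of replicates also reaching 30%; inconclusive = no clear call, values can overlap the other calls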
# CAL PDZ FP-2: inhibitors of human CAL PDZ peptide binding. inhibition, % at 20 µM. purified CAL PDZ, TMR-peptide fluorescence polarization, 1 h. 330,000 tested, 0.02% active;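 active = highest replicate inhibition of at least 40%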
#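 Assay system – tagged CAL PDZ protein CerCALP, purified · Timing – 1 h at RT · Compound – single point, 20 µM · Measured by – fluorescence polarization from S- and P-plane intensities, G-factor corrected · Evaluation – inhibition from polarization loss · Probe or stimulus – TMR reporter peptide T*-PRC34 · Buffer or medium – pH 7.4 phosphate-saline buffer, reducing agent, detergent, IgG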
# JMH597 growth rt: retest: inhibitors of Vibrio harveyi JMH597 growth | OD600 absorbance, 9 h; lacks LuxN and CqsS sensors | 750 tested, 1% active | shares compounds with AI-2 QS modul | growth inhibition, % at 7.5 µM;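 active = every replicate shows growth inhibition above 50%; inconclusive = at least half, but not all, replicates pass that cutoff; inactive = fewer than half of replicates pass it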
# BB721 const-QS lum: retest counter-screen: BB721 constitutive quorum sensing luminescence decrease. shares compounds with AI-2 QS modul. inhibition, % at 7.5 µM. Vibrio harveyi BB721 luminescence, 9 h. AID 2727. 750 tested, 95% active;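 active = inhibition above about 80% in every replicate, not just on average, limit read from the data; inconclusive = at least half of replicates past the limit, but not all; inactive = fewer than half of replicates past the limit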
# BB721 growth rt: retest Vibrio harveyi BB721 growth inhibition | shares compounds with AI-2 QS modul | OD600 absorbance, 9 h | growth inhibition, % at 7.5 µM | 750 tested, 3% active | AID 2728;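 active = every replicate shows growth inhibition above 50%; inconclusive = at least half but not all replicates above 50% inhibition; inactive = under half of replicates above 50% inhibition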
# JMH597 AI-2 mod: Vibrio harveyi AI-2 signaling luminescence modulation – JMH597 strain, confirmation. inhibition, % at 7.5 µM. shares compounds with AI-2 QS modul. 750 tested, 97% active. Vibrio harveyi JMH597 AI-2 quorum sensing luminescence, 9 h; luxN and CqsS knockout, AI-2 only. AID 2736;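 active = every replicate shows more than 75% inhibition of signal versus neutral control wells; inconclusive = half to three quarters of replicates exceed 75% inhibition; inactive = fewer than half of replicates exceed 75% inhibition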
# Hits are given with their value; . = inactive; ? = inconclusive; / = no result shown.
SMILES,AI-2 QS modul,Rce1 inhib,ARNT TACC3 PPI,CAL PDZ FP-1,CAL PDZ FP-2,JMH597 growth rt,BB721 const-QS lum,BB721 growth rt,JMH597 AI-2 mod
COCCn1c(SCC(=O)Nc2ccc3[nH]c(=O)[nH]c3c2)nc2ccccc2c1=O,.,.,.,.,.,/,/,/,/
Cc1ccnc(N2CCC(C(=O)NCc3ccc4c(c3)OCO4)CC2)n1,.,.,/,.,.,/,/,/,/
CCc1ccc(C2CC(c3ccc(Cl)cc3)=NNC2=O)cc1 (centres undefined),-82,.,.,.,.,.,88,.,87
C/C=C/c1ccc([C@@H]2[C@@H](CO)N(Cc3ccccn3)[C@H]2CNC(=O)CC)cc1,/,/,.,/,/,/,/,/,/
C=CCN=c1scc(-c2ccc(F)cc2)n1/N=C/c1ccccn1,.,.,.,.,.,/,/,/,/
CCCCOC(=O)Nc1ccc(S(=O)(=O)Nc2ncccn2)cc1,-91,.,/,.,.,.,96,.,97
O=C(CCl)NN1C(=O)NC(c2ccccc2)(c2ccccc2)C1=O,-95,.,.,.,.,.,98,.,98
CCCCN(CC(O)COc1cccc(C)c1)CC(O)COc1cccc(C)c1 (centres undefined),.,.,/,/,.,/,/,/,/
O=C(c1cc2cc(Cl)ccc2[nH]1)N1CCN(C(=O)c2ccco2)CC1,-94,.,.,.,.,.,97,.,98
O=C(/C=C/c1cccc(F)c1)NCc1ccc2c(c1)OCO2,-88,.,.,/,.,.,96,.,97
Cc1ccccc1-c1ccc(=O)n(CC(=O)Nc2ccc(S(=O)(=O)N(C)C)cc2)n1,-87,.,.,.,.,.,93,.,96
O=C1NN=C(c2ccc(Br)cc2)CC1c1ccc(Cl)cc1 (centres undefined),-84,.,.,.,.,.,98,.,97
C=CCNC(=O)/C(=C/c1ccco1)NC(=O)c1ccc(Br)o1,.,.,.,.,.,/,/,/,/
CCCS(=O)(=O)c1ccc(COC(=O)c2ccc(NC(C)=O)cc2)cc1,.,.,.,/,.,/,/,/,/
NCCSC1CC(=O)N(c2ccc(Cl)c(Cl)c2)C1=O (centres undefined),-80,.,.,.,.,.,90,.,94
CN(C)S(=O)(=O)c1ccc(Oc2ccccc2)cc1,-93,.,.,.,.,.,84,.,99
O=S(=O)(c1cccs1)N1CCN(S(=O)(=O)c2cccs2)CC1,.,.,.,.,.,/,/,/,/
COc1ccc(CC(=O)O/N=C(\N)c2ccc(C)cc2)cc1,-89,.,.,/,.,.,96,.,97
Cc1ccc(NC(=O)CSc2nnc(-c3ccco3)o2)cc1,.,.,.,.,.,/,/,/,/
COc1cc(C(=O)NCc2nnc(SCC(=O)Nc3cc(C)cc(C)c3)o2)cc(OC)c1OC,.,.,.,.,.,/,/,/,/
Cc1ccc(OCc2cc(C(=O)N(C)Cc3cc(C4CC4)n[nH]3)no2)cc1C,-81,.,.,.,.,.,85,.,90
O=C(/C=C/c1ccc(F)cc1)NCCC1=CCCCC1,-89,.,.,.,.,?,97,.,98
Cc1ccc(NC(=O)CCCC2CCCCC2)c(O)c1,-91,.,.,.,.,.,97,.,98
CC[C@H](C)[C@H](NS(=O)(=O)c1ccc(C)cc1)C(=O)N1CCC(C(=O)N[C@@H](C)C(=O)O)CC1,.,.,.,.,.,/,/,/,/
O=Cc1ccc(-n2cccn2)cc1,.,.,.,.,.,/,/,/,/
SMILES,AI-2 QS modul,Rce1 inhib,ARNT TACC3 PPI,CAL PDZ FP-1,CAL PDZ FP-2,JMH597 growth rt,BB721 const-QS lum,BB721 growth rt,JMH597 AI-2 mod
Cc1cc(=O)oc2cc(NC(=O)CN3C(=O)NC(C)(c4ccccc4)C3=O)ccc12 (centres undefined),-84,.,.,.,.,.,86,.,91
COC(=O)Nc1ccc(S(=O)(=O)Nc2ncccn2)cc1,.,.,.,.,.,/,/,/,/
Cc1ccc(/C=N/NC(=O)CNC(=O)c2cccs2)cc1,-90,.,.,.,.,.,97,.,97
CN1CC(=O)N(CC(=O)Nc2cc(Cl)cc(Cl)c2)C1=O,-94,.,.,.,.,.,98,.,99
CCCc1nc2c([nH]1)c(=O)n(C)c(=O)n2C,.,.,.,.,.,/,/,/,/
CN(C)S(=O)(=O)c1ccc(NC(=S)NC(=O)Cc2ccccc2)cc1,-86,.,.,.,.,.,.,.,.
CC(=O)Nc1ccc(C(=O)OCc2ccc(Cl)cc2)cc1,-91,.,.,.,.,.,97,58,96
CCOC(=O)Oc1ccc2c(=O)c(Oc3cccc(C)c3)coc2c1,-85,.,.,.,.,75,97,?,97
CC(=O)Nc1ccc(C(=O)OCc2ccc(F)cc2)cc1,-83,.,.,.,.,.,93,.,92
O=C(CSc1nnc(CNC(=O)c2cccs2)o1)Nc1ccc(Cl)cc1,.,.,.,.,.,/,/,/,/
Cc1cccc(NC(=S)NCc2ccc3c(c2)OCO3)c1,.,.,.,.,.,/,/,/,/
C[C@@H]1CN([C@H](C)CO)S(=O)(=O)c2ccc(-c3cccnc3)cc2O[C@H]1CN(C)C(=O)NC1CCCCC1,/,/,.,/,/,/,/,/,/
CC(C)CC1(C)NC(=O)N(CC(=O)Nc2ccc3c(c2)CCC3)C1=O (centres undefined),-85,.,.,.,.,.,90,.,94
COc1ccc(CNC(=O)CSc2cccc3cccnc23)cc1,.,.,.,.,.,/,/,/,/
O=[N+]([O-])c1ccc(N/N=C/c2cccc(O)c2O)cc1,-82,.,.,.,.,.,93,.,96
O=C(Nc1ccc2c(c1)OCCO2)c1ccccn1,.,.,.,.,.,/,/,/,/
CC(C)(C)NC(=O)Cn1c(SCC(=O)NC2CCCC2)nc2ccccc21,.,.,.,.,.,/,/,/,/
Cc1cccc(Oc2coc3cc(O)ccc3c2=O)c1,-87,.,.,.,.,.,98,.,98
O=C(CN1CCC(C(=O)c2ccc(F)cc2)CC1)NCc1ccccc1F,.,.,.,.,.,/,/,/,/
Cc1ccccc1C(=O)NC(=S)N(C)C1CCCCC1,.,.,/,.,.,/,/,/,/

# Source: PubChem (Broad Institute)
